Tests used:
[1] = Antiplatelet activity against washed rabbit platelet assessed as inhibition of thrombin-induced platelet aggregation at 100 ug/ml preincubated for 3 mins by turbidimetric method; format: functional, Oryctolagus cuniculus; set-up: scale not given: the % may be the effect or the level left
Summary of the method: (§1)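 Washed rabbit platelets from EDTA-anticoagulated platelet-rich plasma, 4.5×10^8/ml in Tyrode solution with 0.35% BSA, stirred at 1200 rpm at 37°. Turbidimetric read-out; % aggregation as means ± S.E. (n=3), Student's t test versus DMSO control.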

[2] = Antiplatelet activity against washed rabbit platelet assessed as inhibition of arachidonic acid-induced platelet aggregation at 100 ug/ml preincubated for 3 mins by turbidimetric method; format: functional, Oryctolagus cuniculus; set-up: scale not given: the % may be the effect or the level left; summary of the method: as §1
[3] = Antiplatelet activity against washed rabbit platelet assessed as inhibition of platelet activating factor-induced platelet aggregation at 100 ug/ml preincubated for 3 mins by turbidimetric method; format: functional, Oryctolagus cuniculus; set-up: scale not given: the % may be the effect or the level left; summary of the method: as §1
[4] = Antiplatelet activity against washed rabbit platelet assessed as inhibition of arachidonic acid-induced platelet aggregation at 20 ug/ml preincubated for 3 mins by turbidimetric method; format: functional, Oryctolagus cuniculus; set-up: scale not given: the % may be the effect or the level left; summary of the method: as §1
[5] = Antiplatelet activity against washed rabbit platelet assessed as inhibition of arachidonic acid-induced platelet aggregation at 10 ug/ml preincubated for 3 mins by turbidimetric method; values are per cent of control
[6] = Antiplatelet activity against washed rabbit platelet assessed as inhibition of arachidonic acid-induced platelet aggregation at 5 ug/ml preincubated for 3 mins by turbidimetric method; values are per cent of control
[7] = (§2) Antiplatelet activity against washed rabbit platelet assessed as inhibition of arachidonic acid-induced platelet aggregation preincubated for 3 mins by turbidimetric method; format: functional, cell-based; conditions: Oryctolagus cuniculus
Summary of the method: (§3)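 Washed rabbit platelets, 4.5×10^8/ml in Tyrode–0.35% BSA, stirred at 1200 rpm at 37°. Compound preincubated 3 min (final DMSO 0.5%) before arachidonic acid 100 μM. Aggregation read turbidimetrically. Percent inhibition across concentrations given as means ± S.E. (n=3); IC50 taken from the concentration–response curve.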

Platelet = assay: as §2; format: functional, cell-based; conditions: Oryctolagus cuniculus; summary of the method: as §3
[8] = Antiplatelet activity against washed rabbit platelet assessed as inhibition of collagen-induced platelet aggregation at 100 ug/ml preincubated for 3 mins by turbidimetric method; format: functional, Oryctolagus cuniculus; set-up: scale not given: the % may be the effect or the level left; summary of the method: as §1
[9] = Antiplatelet activity against washed rabbit platelet assessed as inhibition of platelet activating factor-induced platelet aggregation at 50 ug/ml preincubated for 3 mins by turbidimetric method; format: functional, Oryctolagus cuniculus; set-up: scale not given: the % may be the effect or the level left; summary of the method: as §1
[10] = Antiplatelet activity against washed rabbit platelet assessed as inhibition of arachidonic acid-induced platelet aggregation at 50 ug/ml preincubated for 3 mins by turbidimetric method; values are per cent of control
[11] = Antiplatelet activity against washed rabbit platelet assessed as inhibition of collagen-induced platelet aggregation at 20 ug/ml preincubated for 3 mins by turbidimetric method; format: functional, Oryctolagus cuniculus; summary of the method: as §1
[12] = Antiplatelet activity against washed rabbit platelet assessed as inhibition of collagen-induced platelet aggregation at 5 ug/ml preincubated for 3 mins by turbidimetric method; format: functional, Oryctolagus cuniculus; summary of the method: as §1
[13] = Antiplatelet activity against washed rabbit platelet assessed as inhibition of collagen-induced platelet aggregation at 2 ug/ml preincubated for 3 mins by turbidimetric method; format: functional, Oryctolagus cuniculus; summary of the method: as §1
[14] = Antiplatelet activity against washed rabbit platelet assessed as inhibition of collagen-induced platelet aggregation at 10 ug/ml preincubated for 3 mins by turbidimetric method; format: functional, Oryctolagus cuniculus; summary of the method: as §1
[15] = Antiplatelet activity against washed rabbit platelet assessed as inhibition of collagen-induced platelet aggregation at 50 ug/ml preincubated for 3 mins by turbidimetric method; format: functional, Oryctolagus cuniculus; set-up: scale not given: the % may be the effect or the level left; summary of the method: as §1

Question: Which results are given for `COc1cc(CCc2cc(OC)c(OC(C)=O)c(OC)c2)ccc1OC(C)=O` [MOSCATILIN DIACETATE]?
Answer: Activity [1]: 93.4%; Activity [2]: 0%; Activity [3]: 36%; Activity [4]: 0%; level, % of control [5]: 0%; level, % of control [6]: 33.9%; IC50 [7]: 11.2 µM; Activity (Platelet): Dose-dependent effect; Activity [8]: 12.8%

Question: With `COc1cc(O)cc2ccc3cccc(O)c3c12` [MOSCATIN] as the molecule, how does the Activity [9] read?
Answer: 72.1%

Question: And the “level, % of control” value [10]?
Answer: 0%

Question: What about the Activity [1] of the same molecule?
Answer: 41%

Question: What about the aggregation [11] of the same molecule?
Answer: 19.6%

Question: And the Activity [2]?
Answer: 0%

Question: What about the aggregation [12] of the same molecule?
Answer: 58.4%

Question: And the Activity [3]?
Answer: 24.7%

Question: What about the aggregation [13] of the same molecule?
Answer: 78.5%

Question: What about the Activity [4] of the same molecule?
Answer: 0%

Question: What about the “level, % of control” value [5] of the same molecule?
Answer: 22.8%

Question: And the aggregation [14]?
Answer: 42.3%

Question: What about the “level, % of control” value [6] of the same molecule?
Answer: 87.6%

Question: What about the Activity [15] of the same molecule?
Answer: 0%

Question: What about the IC50 [7] of the same molecule?
Answer: 37.2 µM

Question: What about the Activity (Platelet) of the same molecule?
Answer: Dose-dependent effect

Question: And the Activity [8]?
Answer: 0%

Question: What does the source list for `COc1cc(CCc2cc(OC)c(O)c(OC)c2)ccc1O` [MOSCATILIN]?
Answer: Activity [9]: 72.1%; level, % of control [10]: 0%; Activity [1]: 85.3%; aggregation [11]: 19.6%; Activity [2]: 0%; aggregation [12]: 58.4%; Activity [3]: 24.7%; aggregation [13]: 78.5%; Activity [4]: 36.4%; level, % of control [5]: 52%; aggregation [14]: 42.3%; level, % of control [6]: 78.7%; Activity [15]: 0%; IC50 [7]: 61.8 µM; Activity (Platelet): Dose-dependent effect; Activity [8]: 0%

— ChEMBL document CHEMBL1148061, “Antiplatelet aggregation principles of Dendrobium loddigesii” (J Nat Prod, 1994)
